What is called pIC50 is the negative decadic logarithm of the IC50, by convention in mol/L.

This is an account of results in PMC8179660 (Chemical Science, 2021).

This experiment has as its target T1, p300 (Homo sapiens, UniProt Q09472).
T1 sequence (Q09472 1284-1673 limits assumed): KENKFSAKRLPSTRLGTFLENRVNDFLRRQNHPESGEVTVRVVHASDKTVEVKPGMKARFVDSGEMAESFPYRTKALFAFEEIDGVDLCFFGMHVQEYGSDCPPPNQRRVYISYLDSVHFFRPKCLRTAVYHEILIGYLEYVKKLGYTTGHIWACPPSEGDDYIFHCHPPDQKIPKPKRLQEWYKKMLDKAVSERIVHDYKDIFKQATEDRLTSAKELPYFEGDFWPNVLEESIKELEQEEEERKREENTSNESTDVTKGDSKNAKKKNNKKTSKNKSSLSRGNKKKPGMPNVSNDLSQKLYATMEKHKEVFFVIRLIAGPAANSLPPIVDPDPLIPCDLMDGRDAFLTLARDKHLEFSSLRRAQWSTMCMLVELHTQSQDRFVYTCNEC
The experiment can be described thus: radioactive acetyltransferase activity-based IC50 assay. It counts as biochemical. The method, boiled down:
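Test compounds came from a DNA-encoded peptide macrocycle library affinity selection against p300 using a poly-His/Ni-NTA magnetic bead binding system. They were resynthesized off-DNA, without the DNA tag, and tested for p300 inhibition in a radioactive acetyltransferase activity assay to derive IC50.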

pIC50: −log10 of the molar value.

Turning to `CC(C)C[C@H]1NC(=O)[C@@H](NC(=O)CCc2cccc([N+](=O)[O-])c2)Cc2ccc(cc2)SC[C@@H](C(N)=O)NC(=O)CC2(CCCCC2)CNC1=O` [Compound 33-C], the pIC50 was 5.28.
